# The list is not random: actives were taken first. Their share in the collection is about 4.1%.
# XBP1 UPR activ – activators of adaptive XBP1 UPR arm, primary screen, cell-based, CHO-XBP1 luciferase reporter, luminescence, uHTS | IRE1-XBP1 UPR activation; percent of tunicamycin response, DMSO as zero | 0.33% of 330,000 active | AID 463104, 2010 | activation, % at 20 µM;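 active = versus positive control, 20 µM dose yields 30% or more activation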;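 note: 100% = tunicamycin at 10 µg/mL and 0% = DMSO only wells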
#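 Material: CHO cell line with stable XBP1 luciferase reporter; schedule: 16-18 h cell attachment at 37 °C, then 6 h compound exposure; signal: glow luminescence from Steady-Glo reagent; medium: serum-containing F12 medium, 10% FBS; benchmarks: tunicamycin 10 µg/mL and vehicle-only wells; read-out: percent activation relative to tunicamycin reference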
# Apaf-1 inh – inhibitors of human Apaf-1 apoptosome, primary screen, biochemical, DEVD-Rh110 fluorescence, uHTS. reconstituted apoptosome caspase-3 activity. inhibition, % at 20 µM. 0.71% of 330,000 active. Apoptotic protease-activating factor 1 (Homo sapiens), O14727; active = inhibition of at least 40% at 20 µM;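 note: plate controls were DMSO wells for no effect and DEVD-CHO caspase inhibitor wells for full effect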
#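 detection = Rh110 fluorescence intensity | test system = biochemical Apaf-1 apoptosome reconstitution | also added = cytochrome c and DEVD-Rh110 substrate | schedule = 30 min plus 50 min, RT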
# UBC13 inh – UBC13 polyubiquitin chain formation inhibitors, primary screen, biochemical, TR-FRET, uHTS; inhibition, % at 20 µM; 0.47% of 330,000 active; Ubiquitin-conjugating enzyme E2 N (Homo sapiens), P61088; in the data active = inhibition above about 45%, passing the limit was not always enough
# Target sequence (P61088 whole entry, looked up): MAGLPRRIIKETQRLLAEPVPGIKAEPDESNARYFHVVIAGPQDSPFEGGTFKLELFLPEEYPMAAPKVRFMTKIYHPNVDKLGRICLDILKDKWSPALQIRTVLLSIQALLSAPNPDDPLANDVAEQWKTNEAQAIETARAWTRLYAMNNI
# CHOP UPR activ – activators of apoptotic CHOP UPR arm, primary screen, cell-based, CHO-CHOP luciferase reporter, luminescence, uHTS | activation, % at 10 µM | UPR activation; percent of tunicamycin response over DMSO baseline | 0.34% of 330,000 active;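 active = at 10 µM dose, activation of 40% or more, normalized to positive control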;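 note: 100% = tunicamycin at 10 µg/mL and 0% = DMSO alone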
#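 Dosing – one dose, 10 µM in 0.5% DMSO · System – CHO-CHOP cells, stable luciferase reporter of PERK-eIF2a-CHOP signalling · Input – 500 cells/well · Control set – tunicamycin 10 µg/mL final as positive, DMSO-only wells as negative · Timing – 6 h compound treatment, 37 °C · Measure – % activation vs tunicamycin · Technique – luminescence read with Steady-Glo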
# Mdm2-MdmX inh – inhibitors of human Mdm2-MdmX association, primary screen, cell-based, luminescence, split luciferase, SaOS-2, uHTS; Protein Mdm4 (Homo sapiens) + E3 ubiquitin-protein ligase Mdm2 (Homo sapiens), …; SaOS-2 split-luciferase Mdm2/MdmX complementation; inhibition, % at 8 µM; 3% of 330,000 active; AID 485346, 2010;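 active = inhibition of at least 50% at 8 µM in the primary screen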
# Casp3 counter – CASP3 inhibitor validation, counterassay for project on UBE2N polyubiquitination blockers, biochemical, one dose; inhibition, % at 20 µM; 4% of 1,400 active; shares compounds with UBC13 inh; Recombinant caspase-3, Caspase-Glo 3/7 luminescence, 60 min;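 active = mean inhibition across replicates above about 26%, limit read from the data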;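 note: plate controls were DMSO with caspase-3 for no effect and DMSO wells lacking enzyme for full effect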
# Target sequence (P42574 whole entry, looked up): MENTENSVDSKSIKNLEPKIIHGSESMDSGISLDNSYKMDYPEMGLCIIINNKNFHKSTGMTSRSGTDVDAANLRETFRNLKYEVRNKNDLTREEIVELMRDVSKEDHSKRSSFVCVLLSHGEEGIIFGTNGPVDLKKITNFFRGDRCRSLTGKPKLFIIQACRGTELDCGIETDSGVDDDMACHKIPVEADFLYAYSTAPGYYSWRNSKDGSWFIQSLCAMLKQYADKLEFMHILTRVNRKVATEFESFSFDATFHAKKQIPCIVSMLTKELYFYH
# UBC13 confirm – UBC13 polyubiquitination inhibitors, single-point retest, confirmation, biochemical, TR-FRET, single concentration | shares compounds with UBC13 inh | inhibition, % at 10 µM | 68% of 1,400 active; in the data active = inhibition above about 45%
# The depositor's hits bear a star; / = no result given.
SMILES,XBP1 UPR activ,Apaf-1 inh,UBC13 inh,CHOP UPR activ,Mdm2-MdmX inh,Casp3 counter,UBC13 confirm
COCCNC(=S)N=Nc1c(O)[nH]c2ccc([N+](=O)[O-])cc12,-5,-5,89*,0,10,1,96*
CCCC(NC(=S)NCC1CCCO1)C12CC3CC(CC(C3)C1)C2 (stereo unspecified),3,14,17,12,39,/,/
Cn1c(CC(=O)Nc2ccccc2)c(Sc2ccccc2)c2ccccc21,-3,6,-21,-2,15,/,/
N#Cc1ccc(C(=O)CSc2n[nH]c(=O)n2Cc2ccco2)cc1,-2,-3,3,-1,-3,/,/
Clc1ccc(-c2cn3c(n2)-c2ccccc2C3)cc1Cl,-1,-2,11,2,-243,/,/
C=CCOc1ccc(/C=N/n2nnnc2N)cc1OC,-1,-14,2,2,-10,/,/
CC(C)(C)OC(=O)NCc1ccc(NC(=O)c2nc[nH]c2C(=O)NCCCCCCNC(=O)c2[nH]cnc2C(=O)Nc2ccc(CNC(=O)OC(C)(C)C)cc2)cc1,-2,12,-14,3,8,/,/
CCOC(=O)N1CCN(C(=O)C(=O)Nc2sc3c(c2C(N)=O)CC(C)(C)OC3)CC1,-5,-5,63*,0,3,-2,90*
O=C(Nc1cccnc1)c1sc(Nc2ccccc2)nc1-c1ccccc1,-1,9,48*,1,13,-2,11
COc1ccc(C2c3[nH]c4ccccc4c3C[C@H]3C(=O)N(C4CCN(Cc5ccccc5)CC4)CC(=O)N23)cc1OC (stereo partly specified),-2,21,10,4,27,/,/
CC1CCN(S(=O)C23CC4CC(CC(C4)C2)C3)CC1 (stereo unspecified),-2,11,-1,-1,-27,/,/
Cc1ccc(-c2cc(=O)c3cc(Cl)ccc3[nH]2)cc1,-1,-4,2,0,-27,/,/
O=C(CCCCn1c(=O)c2ccccc2n(Cc2ccccc2F)c1=O)NC1CCN(Cc2ccccc2)CC1,-2,4,100*,-2,30,0,107*
COCCN=C1N[C@@H](c2cccc(C(F)(F)F)c2)C(C(=O)OC)=C(C)N1Cc1ccccc1,-2,26,6,0,45,/,/
COc1ccc(-c2csc(NC(=O)c3cccc(N4C(=O)CCC4=O)c3)n2)cc1OC,-3,-7,21,-1,-2,/,/
CC(C)CCNc1nc(N)c([N+](=O)[O-])c(N2CCCCCC2)n1,9,29,7,1,3,/,/
Cc1ccc(OCCN(C)C(=O)C2CCC(=O)N(CCCN3CCOCC3)C2)cc1 (stereo unspecified),-4,7,-9,1,-4,/,/
Cc1nc(N)sc1C(=O)OCC(C)C,2,-5,56*,-1,10,-5,42
C=CC[C@@H](CC(=O)N(CCO)Cc1ccccc1)C(=O)N[C@H](C)COC(=O)[C@@H](CC=C)Cc1ccc(F)cc1,1,23,6,0,20,/,/
CC(C)c1ccc(NC(=O)C[n+]2ccn(C3=C([O-])c4ccccc4C3=O)c2)cc1,-3,24,56*,-1,-5,-4,47*
CCOc1ccc(C(=O)C(C)OC(=O)c2nc(Cl)ccc2Cl)cc1 (stereo unspecified),-3,12,47*,-2,16,-1,72*
O=C(NNC(=O)c1nn(-c2ccc(F)cc2)ccc1=O)c1ccc(C(F)(F)F)cc1,-1,-10,70*,-1,9,0,86*
CC(C)(C)OC(=O)[C@H](CCCCN)NC(=O)c1[nH]cnc1C(=O)N[C@@H](Cc1ccccc1)C(=O)OCc1ccccc1,-7,65*,72*,1,1,2,69*
